In the library only some 1.8% were active in any assay of this set; here they are far more common.
C8 TRAIL sens = sensitizes caspase-8 expressing cells to TRAIL; NB7+C8 cells + TRAIL, ATPlite viability luminescence; inhibition (viability loss, TRAIL sensitization), % at 10 µM; hit rate 1% among 360,000; AID 624354;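 active = compounds causing at least 50% loss of cell viability in the single-dose screen, relative to plate controls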
STAT3 blocker = reduces IL-6 driven STAT3 reporter signal | U3A cells, IL-6 STAT3-luciferase reporter, luminescence; host cell line lacks STAT1 | inhibition, % at 5.5 µM | hit rate 0.89% among 190,000 | AID 862;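 active = inhibition above the mean inhibition across all screened compounds plus 3 SD, cut at about 44% in these data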;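 note: 0% = DMSO only wells and 100% = 100 µM nifuroxazide control wells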
STAT1 inh = reduces IFN-gamma driven STAT1 reporter signal; NIH 3T3 STAT1-luciferase reporter, luminescence; inhibition, % at 5.5 µM; hit rate 0.35% among 200,000;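 active = inhibition above a set limit, the mean inhibition across all tested compounds plus 3 SD, cut at about 34% in these data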;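 note: 0% = IFN-gamma with DMSO and 100% = IFN-gamma with 300 µM nifuroxazide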
STAT3 act = activators of IL-6 induced STAT3 signaling. U3A cells, IL-6 STAT3-luciferase reporter, luminescence; 100% = signal with IL-6 EC80 alone. activation (% of control), % at 5.6 µM. hit rate 0.91% among 190,000. AID 871;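 active = activation above the screen-wide mean of compound activation plus 3 SD, cut at about 130% in these data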;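 note: 0% = background luminescence of wells with medium and substrate only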
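Test system: human U3A cells carrying STAT3-luciferase construct; control set: IL-6-only wells as 100% reference; timing: compound pre-incubation 1 h before IL-6, then 6 h stimulation at 37 °C; also added: IL-6 stimulus at 33 ng/mL final; evaluation: % activation versus median of IL-6-stimulated wells; detection: reporter luminescence signal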
PPC-1+TRAIL kill = compounds killing PPC-1 cancer cells with TRAIL present (potentiator screen, no TRAIL-free arm); AID 1443; PPC-1 cells + TRAIL, ATPLite viability luminescence; cell killing (% activity), % at 4 µM or 5 µM; hit rate 0.41% among 220,000;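 active = cell killing above 50% in the first pass at 4 µM, then a duplicate retest at 5 µM averaging 50% or more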;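 note: plate controls were cells with TRAIL plus DMSO for no effect and medium-only wells lacking cells for full effect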
Active calls of the source: *; nt = no result shown.

SMILES | C8 TRAIL sens | STAT3 blocker | STAT1 inh | STAT3 act | PPC-1+TRAIL kill
CCN(CC)c1ccc(/C=N/NC(=O)c2ccccn2)cc1 | 64.6* | nt | nt | nt | 19.6
Clc1ccc2nc(N3CCCCC3)[nH]c2c1 | 47.7 | -4.4 | -39.0 | 104.5 | 28.6
CCc1nc2ccc(C(=O)NCCc3c[nH]c4ccccc34)cn2c1N(C)CCCc1ccccc1 | -2.9 | nt | nt | nt | nt
CCn1c(SCC(=O)NCCc2ccccc2)nc2c([nH]c3ccccc32)c1=O | -5.8 | nt | nt | nt | nt
CCOc1ccc(-n2c(C)cc(C(=O)CCl)c2C)cc1 | 52.6* | 2.0 | 16.4 | 102.2 | -19.1
Cc1ccc(/C=C/C2=NN(C)C(=O)CC2)cc1 | 53.2* | 30.4 | -23.9 | 75.5 | 38.7
CC(=O)N1C(C(=O)O)Cc2c([nH]c3ccccc23)C1(C)C (stereo not given) | -14.7 | nt | nt | nt | nt
CN(c1cccc(NC(=O)c2ccc(Cl)c(S(=O)(=O)Nc3ccccc3)c2)c1)S(C)(=O)=O | -0.3 | 20.3 | 45.1* | 89.2 | 23.7
Cc1cc(O)c(C(=O)/C=C/c2cccc([N+](=O)[O-])c2)c(=O)o1 | 33.0 | nt | nt | nt | 14.6
O=c1[nH]c(CCl)nc2cc(-c3ccc(F)cc3)sc12 | 81.5* | nt | nt | nt | nt
CC(C)(CNC(=O)c1ccc([N+](=O)[O-])c(Cl)c1)CNC(=O)c1ccc([N+](=O)[O-])c(Cl)c1 | 53.1* | 3.1 | 2.5 | 98.7 | 27.8
N#C[C@H]1[C@H](c2ccccc2)[C@](C#N)(C(=O)c2ccccc2)[C@@H]2C=Cc3ccccc3N21 | nt | -30.6 | 16.8 | 133.2* | -12.8
Cc1cccc(-n2ncc3c(NC4CCCCC4)ncnc32)c1 | 73.0* | 16.6 | -70.8 | 86.6 | 35.9
COc1ccc(CCCC(=O)N/N=C/c2cccc(OC)c2O)cc1C | 52.3* | -3.3 | -6.0 | 101.8 | 20.2
COc1ccc(OCc2cccc(C(=O)O)c2)cc1 | 61.9* | nt | nt | nt | 33.6
CCCSc1nc(-c2ccccc2)cc(C(F)(F)F)c1C#N | 5.0 | 17.3 | 4.1 | 94.7 | 12.9
COc1ccc(Cl)cc1C(=O)OCC(=O)Nc1cccnc1Cl | -9.0 | nt | nt | nt | nt
Cc1cc(NC(=O)CSc2nnc(-c3ccc4c(c3)OCCO4)o2)no1 | 48.9* | -2.0 | -3.2 | 103.2 | 45.3
CN(C)CCCN(C(=O)c1ccc(S(=O)(=O)N2CCc3ccccc3C2)cc1)c1nc2c(F)cc(F)cc2s1 | 28.8 | nt | nt | nt | nt
COc1ccc(C(=O)Nc2ccc3ccccc3n2)c(OC)c1OC | 83.0* | nt | nt | nt | nt
C/C(=N\NC(=O)c1ccc(Cl)cc1)c1ccccn1 | 51.1* | nt | nt | nt | nt
O=C(COc1ccccc1)NC(=S)Nc1cccc2c(O)cccc12 | 11.0 | nt | nt | nt | nt
Oc1cccc2ccc(Nc3ccccn3)nc12 | 83.5* | 34.5 | -4.7 | 75.5 | -3.9
c1ccc(CNc2c3ccccc3nc3ccccc23)cc1 | 34.5 | nt | nt | nt | nt
Nc1nc(-c2ccc(Oc3ccccc3)cc2)cs1 | 10.3 | nt | nt | nt | nt
SMILES | C8 TRAIL sens | STAT3 blocker | STAT1 inh | STAT3 act | PPC-1+TRAIL kill
CC1(C(=O)NS(=O)(=O)c2ccc(Cl)cc2)CCN1C(=O)Cc1ccc(Cl)cc1Cl (stereo not given) | 3.7 | nt | nt | nt | nt
CCN(CC)Cc1c(O)ccc2c(=O)c(-c3ccc4c(c3)OCCO4)coc12 | 12.2 | 10.7 | 0.8 | 94.2 | 1.5
CCOC(=O)c1cn2nc(N3CCCCC3)ccc2n1 | 52.6* | nt | nt | nt | 32.2
COc1cc(OC)cc(-c2nc3ccccc3c(=O)o2)c1 | -3.8 | 1.6 | -0.4 | 101.3 | 2.8
CCCCCCCCCCCC1N=C(N)NC(CCCO)=C1C(=O)OC (stereo not given) | 63.3* | nt | nt | nt | nt
COc1ccc(N2CCN(C(=O)C3(S(=O)(=O)c4ccc(C)cc4)CC3)CC2)cc1 | -22.5 | nt | nt | nt | nt
CNCCNC[C@H](Cc1cccc2ccccc12)NCCc1ccccc1 | -9.7 | nt | nt | nt | nt
COc1ccc(C(=O)Nc2ccccc2C(=O)Nc2ccccc2C(=O)O)cc1 | 58.5* | nt | nt | nt | nt
O=C(CSc1ccc([N+](=O)[O-])cn1)Nc1ccc2c(c1)OCO2 | -5.1 | nt | nt | nt | nt
CCN(CC)C(=O)CSc1nnc2nnc3cc(Cl)ccc3n12 | 19.0 | nt | nt | nt | 19.9
O=C(/C=C/c1cccs1)N1CCc2ccccc21 | 55.5* | 30.0 | -38.1 | 77.0 | 58.4*
CC12CCC(=O)N1C(C(=O)Nc1ccccc1F)CS2 (stereo not given) | -9.9 | nt | nt | nt | nt
CC(=O)n1cc(N(C(=O)CCl)c2ccc(Cl)cc2)c2ccccc21 | 93.9* | nt | nt | nt | 38.6
Cc1ccc(N/C(N)=N/c2nc(CSc3nnc(C)s3)cc(=O)[nH]2)c(C)c1 | -22.3 | -24.7 | 4.8 | 135.3* | 6.8
CCOCCCNc1ncnc2c1[nH]c1ccccc12 | 20.8 | 26.8 | 29.8 | 79.8 | 18.6
C=CCOn1c(C)c(C(C)=O)c2c3no[n+]([O-])c3ccc21 | 59.8* | 15.4 | 8.1 | 90.6 | 11.7
COc1ccc(-c2cc(CNc3nc(NC(C)C)nc4cc(-c5ccccc5)sc34)on2)cc1 | 80.0* | nt | nt | nt | nt
Nc1nnc(-c2ccc(F)cc2)s1 | 13.3 | 17.1 | -3.6 | 91.8 | 4.2
COC(/C=C/Nc1ccc(C)cc1)=C(C#N)C#N | 0.1 | -37.3 | 0.5 | 135.8* | -8.9
C/C(=N\Nc1ccc(F)cc1F)c1ccc(N2CCOCC2)cc1 | -4.6 | -29.7 | -15.0 | 133.5* | 11.1
COc1ccc(/C=N/Nc2cc(C)nc(-n3nc(C)cc3C)n2)cc1 | 47.5 | -8.6 | -8.0 | 102.8 | 6.9
COc1ccc(CNC(=O)CN(C(=O)c2csnn2)c2cccc3ccccc23)cc1 | 7.4 | nt | nt | nt | nt
O=C(NCc1ccccn1)c1cccc(S(=O)(=O)N2CCc3ccccc32)c1 | -17.0 | nt | nt | nt | nt
O=C(NCCc1c[nH]c2ccccc12)c1ccco1 | -6.3 | nt | nt | nt | nt
CCOc1ccc(NC(=O)C2CCN(S(=O)(=O)CC)CC2)cc1 | 1.2 | nt | nt | nt | nt
COc1ccc(C2c3ccc4ccccc4c3Oc3ncn(CCCN(C)C)c(=N)c32)cc1 (stereo not given) | 58.0* | nt | nt | nt | nt
CN(C)c1ccc(N2C(=NC(=O)C3CCCO3)SC3CS(=O)(=O)CC32)cc1 (stereo not given) | -4.9 | nt | nt | nt | nt
